Assay outcomes deposited in PubChem BioAssay by Broad Institute.
An excerpt weighted towards active compounds, which were near 1.5% of everything screened.
RAD52 inh – blocks human RAD52 DNA annealing | P43351 | recombinant RAD52 DNA annealing, FRET fluorescence | inhibition, % at 18.7 µM | 360,000 tested, 0.46% active | AID 651710;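 active means every replicate showing at least 50% inhibition; inconclusive means mean inhibition at least 50% but not in every replicate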
Target sequence (P43351 whole entry, looked up): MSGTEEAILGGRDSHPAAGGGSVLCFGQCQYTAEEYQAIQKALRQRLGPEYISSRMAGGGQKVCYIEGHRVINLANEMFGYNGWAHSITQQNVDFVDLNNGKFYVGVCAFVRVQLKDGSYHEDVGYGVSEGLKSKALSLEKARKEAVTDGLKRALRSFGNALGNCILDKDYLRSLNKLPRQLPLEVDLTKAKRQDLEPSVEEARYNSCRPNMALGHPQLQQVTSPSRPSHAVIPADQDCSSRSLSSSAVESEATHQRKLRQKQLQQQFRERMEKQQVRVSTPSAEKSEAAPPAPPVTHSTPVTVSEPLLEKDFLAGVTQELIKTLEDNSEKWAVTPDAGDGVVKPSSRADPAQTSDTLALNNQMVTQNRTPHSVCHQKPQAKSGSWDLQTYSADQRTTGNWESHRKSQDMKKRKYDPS
ERAP1 HTS inh – ERAP1 (human) enzyme inhibition | Q9NZ08 | recombinant ERAP1, Leu-AMC fluorescence, 60 min | inhibition, % at 10.7 µM | 340,000 tested, 0.15% active;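 active means mean replicate inhibition of at least 30%, or all replicates individually reaching that 30% level; inactive means mean below 30% and not every replicate reaching it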
S100A4 inh HTS – blocks human S100A4 binding to myosin IIA peptide. P26447. S100A4/TAMRA-MyoIIA peptide fluorescence polarization. inhibition, % at 10.7 µM. 360,000 tested, 0.14% active. AID 652163;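 active means mean inhibition of at least 70% across replicates, with every replicate also reaching that level; inconclusive means mean inhibition reaches 70% but some replicates fall short; inactive means mean inhibition below 70%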
Target sequence (P26447 whole entry, looked up): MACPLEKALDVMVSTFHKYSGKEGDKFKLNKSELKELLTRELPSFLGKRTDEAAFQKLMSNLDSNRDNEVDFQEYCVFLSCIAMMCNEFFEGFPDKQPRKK
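Material: S100A4 monomer protein | Medium: HEPES pH 7.2 with CaCl2, KCl, NaCl, DTT, Triton | Reagent: Labelled myosin peptide probe, 5 nM | Doses: One dose per compound | Times: 5 min incubation before reading | Benchmarks: Neutral control DMSO, positive control TFP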
AF4-AF9 inh – MLL-AF4/AF9 protein interaction inhibition; inhibition, % at 10 µM; AID 651704; AlphaScreen, biotin-AF4 peptide binding to FLAG-AF9; 350,000 tested, 0.47% active; P42568;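 active means every replicate reaching a set inhibition limit, whatever the replicate mean, cut at about 25% in these data; inconclusive means mean inhibition reaches that limit but some replicates miss it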
GSIS activator – primary screen for activators of insulin secretion dependent on glucose, INS-1E cells, GLuc reporter luminescence; INS-1E GLuc reporter insulin secretion, 2-3 h; activation, % at 16.6 µM; AID 743287; 370,000 tested, 0.61% active;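 active means lowest replicate activation of at least 40%, so every replicate reaches that level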
DNA binder FP – DNA binding artifact in RAD52 counter-screen; shares compounds with RAD52 inh; Salmon sperm DNA/acridine orange FP displacement; AC50, µM; 1,000 tested, 8% active; AID 652128;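 active means fitted half-maximal concentration for signal loss at or below twice the highest dose tested, in every separate run, actives reach about 64 µM in these data; inconclusive means runs disagree, or flat partial signal loss, or poor fit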
Large screens that a line does not name were inactive (follow-up assays come after a bar, where shown); ! = repeats disagree.

CN=C(C[N+](=O)[O-])NCCSCc1ccc(CN(C)C)o1	RAD52 inh 57 | DNA binder FP inactive
COc1cc2c(cc1OC)-c1cc3ccc4c(c3c[n+]1CC2)OCO4	none (no result: GSIS activator)
CN(C)CCCNc1nc2cc(-c3ccccc3)sc2c(=O)n1C	RAD52 inh 54 | DNA binder FP inactive
CN(C)CCCNC(=O)c1ccc(-c2cc3nc(NCc4cccnc4)n(C)c(=O)c3s2)cc1	RAD52 inh 75.9 | DNA binder FP inactive
CN(C)CCNC(=O)c1cccc2[nH]c(-c3ccncc3)nc12	RAD52 inh 50 | DNA binder FP 52µM
C[C@H](CO)N1C[C@H](C)[C@H](CN(C)C(=O)C2CC2)Oc2cc(C3=CCCCC3)ccc2S1(=O)=O	none
Cc1cc(C)c2sc(N(CCCN(C)C)C(=O)CN3C(=O)c4ccccc4C3=O)nc2c1	RAD52 inh 67 (no result: GSIS activator) | DNA binder FP inactive
COc1ccc2c3c(n(C)c2c1)[C@@H](CO)N(Cc1ccccc1F)CC31CCN(C(C)=O)CC1	none (no result: RAD52 inh, ERAP1 HTS inh, S100A4 inh HTS, AF4-AF9 inh)
CC1(C)CC(NC(=O)c2ccc(Cl)c(S(=O)(=O)N(Cc3ccccc3)c3ccccc3)c2)CC(C)(C)N1	RAD52 inh 51 | DNA binder FP inactive
CCCCCCCCCCCCCCCC[n+]1cccc2ccccc21	RAD52 inh 90, ERAP1 HTS inh 108, AF4-AF9 inh 26, GSIS activator 159 | DNA binder FP 32µM
CC(=O)c1nnn(-c2cccc(C#N)c2)c1C	none (no result: ERAP1 HTS inh)
Cc1cccc2nc(-c3ccccc3)c(-c3ccc(CN4CCC(n5cc(-c6ccccc6)[nH]c5=O)CC4)cc3)nc12	RAD52 inh 62 (no result: AF4-AF9 inh) | DNA binder FP inactive
CCN1CCN(c2cc(C)c3cc(NC(=S)NCCCN4CCc5ccccc5C4)ccc3n2)CC1	RAD52 inh 106, AF4-AF9 inh inconclusive (no result: GSIS activator) | DNA binder FP inactive
CN1CCN(c2ccc(CNC(=O)c3ccc(-c4ccc(F)c(F)c4)c4ccoc34)cc2)CC1	RAD52 inh 54 | DNA binder FP inactive
N#C[C@@H]1[C@H](c2ccccc2-c2ccccc2F)[C@H](CO)N1C(=O)Cc1ccccc1	none
COc1ccc2nc(NC3=NC(c4ccccc4)CC(=O)N3)nc(C)c2c1 (stereo not given)	RAD52 inh 72 | DNA binder FP inactive
CN(C)CCNC(=O)c1ccccc1-c1cc2ccccc2c(=O)o1	none
C[C@@H]1CN([C@@H](C)CO)C(=O)c2cc(NC(=O)Nc3ccccc3)ccc2O[C@@H](C)CCCCO[C@@H]1CN(C)C(=O)Cc1ccccc1	none
COc1cccc2sc(N(CCCN(C)C)C(=O)c3ccc(S(=O)(=O)N4CCc5ccccc5C4)cc3)nc12	RAD52 inh 70, AF4-AF9 inh 29 | DNA binder FP inactive
CCCN(CCC)CCNC(=O)c1cc2c(-c3ccc(Cl)cc3)nn(C)c2s1	RAD52 inh 52.3 | DNA binder FP inactive
c1ccc(CNc2c3ccccc3nc3ccccc23)cc1	RAD52 inh 83.6 | DNA binder FP inconclusive
CCN(CC)CCn1c2ccccc2c2n[nH]c(=S)nc21	RAD52 inh 73 | DNA binder FP inactive
COc1cccc2c1-c1c(O)cccc1C2=O	none
COCCCn1c(=N)c(C(N)=S)cc2c(=O)n3cccc(C)c3nc21	none
CC(=O)OC1C([N+]2(C)CCCCC2)C[C@H]2C3CC[C@H]4C[C@H](OC(C)=O)C([N+]5(C)CCCCC5)CC4(C)[C@H]3CCC12C (stereo not given in full)	RAD52 inh 50 (no result: GSIS activator) | DNA binder FP inactive
COc1cccc(-c2cc(NC=O)c3ncc(-c4cccc(C(=O)N(C)C)c4)n3c2)c1	none (no result: GSIS activator)
COc1cc(CNC(C)(C)CO)cc(Br)c1OCc1ccc(Cl)cc1Cl	RAD52 inh 55, GSIS activator 176 | DNA binder FP inactive
Cc1noc(C)c1NC(=O)N(C)C[C@H]1Oc2c(NC(=O)C3CCCCC3)cccc2C(=O)N([C@H](C)CO)C[C@@H]1C	GSIS activator 41!
CN1CCN(CC(O)COc2ccc(C34CC5CC(CC(C5)C3)C4)cc2)CC1 (stereo not given)	RAD52 inh 56 | DNA binder FP inactive
CCN1CCN(Cc2ccc(NC(=O)c3cc(NC(=O)c4cncc(-c5ccc(C#N)cc5)c4)cc(OC)c3)cc2C(F)(F)F)CC1	RAD52 inh 87 | DNA binder FP inactive
Cc1nc(Nc2nc(-c3ccccc3)cc(=O)[nH]2)nc2ccccc12	RAD52 inh 95 (no result: AF4-AF9 inh) | DNA binder FP inactive
COc1ccc(NC(=O)CCN2CCN(c3ccc(F)cc3)CC2)cc1	none | DNA binder FP inactive
O=C(NCCN1CCOCC1)c1cc(-c2ccc(F)cc2)nc2ccccc12	none
CN1CCN(c2ccc(NC(=O)c3ccc(-c4ccc(Cl)cc4)o3)cc2)CC1	none
COc1cccc2nc3c(C(=O)NCCN(C)C)cccc3cc12	RAD52 inh 81 | DNA binder FP 34µM
COCC(=O)N1CC2(C1)[C@H](c1ccc(-c3cccc(C)c3)cc1)[C@H](CO)N2C(=O)C1CC1	none
C=CC(=O)Nc1cccc(Oc2nc(Nc3ccc(N4CCN(C)CC4)cc3OC)ncc2Cl)c1	RAD52 inh 94.6, AF4-AF9 inh 63.0 (no result: ERAP1 HTS inh) | DNA binder FP inactive
CCc1nc(N=C(N)N)nc2ccccc12	RAD52 inh 63 | DNA binder FP inactive
CCc1ccc2nc(N(CCCN(C)C)C(=O)c3ccc(S(=O)(=O)N4CCCc5ccccc54)cc3)sc2c1	RAD52 inh 71 | DNA binder FP inactive
CN1CCN(c2ccc(NC(=O)c3ccc(-c4cccc([N+](=O)[O-])c4)o3)cc2)CC1	RAD52 inh 58 | DNA binder FP inactive
Cc1ccc(-c2csc3nc(C)n(N)c(=O)c23)cc1	none
COc1ccc(C2=NOC(C(=O)Nc3c(C)n(C)n(-c4ccccc4)c3=O)C2)cc1 (stereo not given)	none
CN(C)CCNC(=O)c1cccc(-c2cnc3c(NC=O)cc(-c4cc(F)c(F)c(F)c4)cn23)c1	RAD52 inh 67 | DNA binder FP inactive
Cc1ccc(-n2c(C)c3c(C)nnc(C)c3c2C)cc1N	none
Cc1cccc(NC(=O)c2cc([N+](=O)[O-])ccc2NCC2CCCO2)n1 (stereo not given)	none
